ChEMBL document CHEMBL3124843, “Synthesis, cytostatic, antimicrobial, and anti-HCV activity of 6-substituted 7-(het)aryl-7-deazapurine ribonucleosides” (J Med Chem, 2014)
Active and inactive are the calls of the source. The rule behind the calls is not given here.

Tests used:
Pseudomonas aeruginosa [1] = test: Antibacterial activity against multi-resistant Pseudomonas aeruginosa A/16575 after 24 hrs; format: functional, organism-based
K562 [2] = test: Cytostatic activity against human K562 cells after 72 hrs by MTT assay; format: functional, cell-based; details: K562, 72 h
Outline: (§1)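 IC50 is the concentration that cuts cell growth by 50%, read by quantitative metabolic MTT staining after a 3-day treatment. The resistant sublines were made by raising the concentration of the cytotoxic drug step by step. CEM-DNR-bulk (daunorubicin-selected) stably overexpresses mrp-1. K562-TAX (paclitaxel-selected) expresses only mdr-1. HCT116p53−/− carries null p53 alleles. BJ and MRC-5 are nonmalignant fibroblasts.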

Pseudomonas aeruginosa [3] = test: Antibacterial activity against Pseudomonas aeruginosa CCM 3955 after 24 hrs; format: functional, organism-based
K562 [4] = test: Cytostatic activity against paclitaxel-resistant human K562 cells after 72 hrs by MTT assay; format: functional, cell-based; details: K562, 72 h; outline: as §1
Staphylococcus aureus [5] = test: Antibacterial activity against Staphylococcus aureus CCM 3953 after 24 hrs; format: functional, organism-based
Enterococcus faecalis = test: Antibacterial activity against Enterococcus faecalis CCM 4224 after 24 hrs; format: functional, organism-based
Candida parapsilosis = test: Antifungal activity against Candida parapsilosis after 48 hrs; format: functional, organism-based
Staphylococcus aureus [6] = test: Antibacterial activity against methicillin-resistant Staphylococcus aureus MRSA 4591 after 24 hrs; format: functional, organism-based
HCT-116 [7] = test: Cytostatic activity against human HCT116 cells after 72 hrs by MTT assay; format: functional, cell-based; details: HCT-116, 72 h; outline: as §1
[8] = Cytostatic activity against human CEM-DNR-bulk cells after 72 hrs by MTT assay; format: functional, cell-based; outline: as §1
MRC5 = test: Cytostatic activity against human MRC5 cells after 72 hrs by MTT assay; format: ADME, cell-based; details: MRC5, 72 h; outline: as §1
Escherichia coli [9] = test: Antibacterial activity against Escherichia coli CCM 3954 after 24 hrs; format: functional, organism-based
Hepatitis C virus = test: Antiviral activity against Hepatitis C virus subtype 1b infected in human HuH7 cells; format: functional, organism-based, Hepacivirus hominis; details: genotype 1b, Huh-7
HCT-116 [10] = test: Cytostatic activity against p53-deficient human HCT116 cells after 72 hrs by MTT assay; format: functional, cell-based; details: HCT-116, 72 h; outline: as §1
Escherichia coli [11] = test: Antibacterial activity against multi-resistant Escherichia coli C/16702 after 24 hrs; format: functional, organism-based
HL-60 = test: Antiproliferative activity against human HL60 cells after 72 hrs by XTT assay; format: functional, cell-based; details: HL-60, 72 h
Outline: (§2)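 Antiproliferative test on HL-60 promyelocytic leukemia and HeLa S3 cervical carcinoma cells growing in liquid suspension.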

[12] = Cytotoxicity against human HuH7 cells infected with Hepatitis C virus subtype 1b; format: cell-based, Huh-7
[13] = Antiproliferative activity against human HeLaS3 cells after 72 hrs by XTT assay; format: functional, cell-based; details: HeLa S3, 72 h; outline: as §2
BJ = test: Cytostatic activity against human BJ cells after 72 hrs by MTT assay; format: ADME, cell-based; outline: as §1
Candida albicans = test: Antifungal activity against Candida albicans after 48 hrs; format: functional, organism-based
HepG2 = test: Antiproliferative activity against human HepG2 cells after 72 hrs by XTT assay; format: functional, cell-based; details: HepG2, 72 h
[14] = system: Staphylococcus haemolyticus; test: Antibacterial activity against methicillin-resistant Staphylococcus haemolyticus A/16568 after 24 hrs; format: functional, organism-based
Candida tropicalis = test: Antifungal activity against Candida tropicalis after 48 hrs; format: functional, organism-based
Pichia kudriavzevii = test: Antifungal activity against Candida crusei after 48 hrs; format: functional, organism-based
CCRF-CEM = test: Cytostatic activity against human CCRF-CEM cells after 72 hrs by MTT assay; format: functional, cell-based; outline: as §1
A549 = test: Cytostatic activity against human A549 cells after 72 hrs by MTT assay; format: functional, cell-based; details: A549, 72 h; outline: as §1

SMILES | Activity (Pseudomonas aeruginosa [1]) | IC50 (K562 [2]) [µM] | Activity (Pseudomonas aeruginosa [3]) | IC50 (K562 [4]) [µM] | Activity (Staphylococcus aureus [5]) | Activity (Enterococcus faecalis) | Activity (Candida parapsilosis) | Activity (Staphylococcus aureus [6]) | IC50 (HCT-116 [7]) [µM] | IC50 [8] [µM] | IC50 (MRC5) [µM] | Activity (Escherichia coli [9]) | EC50 (Hepatitis C virus) [µM] | IC50 (HCT-116 [10]) [µM] | Activity (Escherichia coli [11]) | IC50 (HL-60) [µM] | CC50 [12] [µM] | IC50 [13] [µM] | IC50 (BJ) [µM] | Activity (Candida albicans) | also measured
C#Cc1cn([C@@H]2O[C@H](CO)[C@@H](O)[C@H]2O)c2nc(C)nc(N)c12 | inactive | > 20 | inactive | 3.29 | inactive | inactive | inactive | inactive | > 20 | 12.6 | > 100 | inactive | 8 | > 20 | inactive | > 20 | > 44 | > 20 | > 100 | inactive | IC50 (HepG2): > 20 µM; Activity [14]: inactive; Activity (Candida tropicalis): inactive; Activity (Pichia kudriavzevii): inactive; IC50 (CCRF-CEM): > 20 µM; IC50 (A549): > 20 µM
COc1nc(N)nc2c1c(-c1ccco1)cn2[C@@H]1O[C@H](CO)[C@@H](O)[C@H]1O | inactive | > 20 | inactive | > 20 | inactive | inactive | inactive | inactive | > 20 | > 20 | 89.7 | inactive | 2.44 | > 20 | inactive | > 20 | > 44 | > 20 | > 100 | inactive | IC50 (HepG2): > 20 µM; Activity [14]: inactive; Activity (Candida tropicalis): inactive; Activity (Pichia kudriavzevii): inactive; IC50 (CCRF-CEM): > 20 µM; IC50 (A549): > 20 µM
COc1nc(N)nc2c1c(-c1ccsc1)cn2[C@@H]1O[C@H](CO)[C@@H](O)[C@H]1O | inactive | > 20 | inactive | > 20 | inactive | inactive | inactive | inactive | > 20 | > 20 | > 100 | inactive | 14.5 | > 20 | inactive | > 20 | > 44 | > 20 | > 100 | inactive | IC50 (HepG2): > 20 µM; Activity [14]: inactive; Activity (Candida tropicalis): inactive; Activity (Pichia kudriavzevii): inactive; IC50 (CCRF-CEM): > 20 µM; IC50 (A549): > 100 µM
Nc1nc(N)c2c(-c3ccco3)cn([C@@H]3O[C@H](CO)[C@@H](O)[C@H]3O)c2n1 | inactive | > 20 | inactive | > 20 | inactive | inactive | inactive | inactive | > 20 | > 20 | > 100 | inactive | 12.5 | > 20 | inactive | > 20 | > 44 | > 20 | > 100 | inactive | IC50 (HepG2): > 20 µM; Activity [14]: inactive; Activity (Candida tropicalis): inactive; Activity (Pichia kudriavzevii): inactive; IC50 (CCRF-CEM): > 20 µM; IC50 (A549): > 20 µM
